Measured values from publication PMC5381633 (Genome Biology and Evolution, 2017).

Tests used:
tunicate LXR = details: ref Reschly et al. 2008; cited from earlier work
LXRβ = details: human and mouse LXRs; ref Reschly et al. 2008; cited from earlier work
B. lanceolatum LXR = molecular target: T1, B. lanceolatum LXR (Branchiostoma lanceolatum, UniProt A0A8J9ZB24); assay: GAL4-LBD chimeric receptor luciferase transactivation assay in COS-1 cells; type: cell-based
T1 sequence (A0A8J9ZB24 168-437): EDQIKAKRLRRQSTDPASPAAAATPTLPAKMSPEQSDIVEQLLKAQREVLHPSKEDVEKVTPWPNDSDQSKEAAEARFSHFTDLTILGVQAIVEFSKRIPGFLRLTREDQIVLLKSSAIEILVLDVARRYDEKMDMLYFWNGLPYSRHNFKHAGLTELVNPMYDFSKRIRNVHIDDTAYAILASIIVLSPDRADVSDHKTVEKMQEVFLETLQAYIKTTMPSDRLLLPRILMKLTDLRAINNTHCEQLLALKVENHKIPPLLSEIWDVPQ
Method in brief: (§1)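 The receptor's ligand-binding domain plus hinge was fused to the GAL4 DBD in pBIND. COS-1 cells were seeded 24 h before lipofection with 500 ng receptor plasmid and 1,000 ng GAL4UAS-luc2P reporter. After 5 h, medium became phenol red-free DMEM/10% charcoal-stripped FBS with compound in DMSO (oxysterols 10^1–10^5.5 nM). Dual-luciferase was read 24 h post-transfection, in triplicate over three experiments, as mean ± SE. EC50 came from sigmoidal dose–response curves. Normalized fold activation was compared by one-way ANOVA/Holm–Sidak.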

L. japonicum LXR = molecular target: T2, L. japonicum LXR (Lethenteron camtschaticum, UniProt A0A1S6EKM6); assay: as above; type: cell-based
T2 sequence (A0A1S6EKM6 89-387): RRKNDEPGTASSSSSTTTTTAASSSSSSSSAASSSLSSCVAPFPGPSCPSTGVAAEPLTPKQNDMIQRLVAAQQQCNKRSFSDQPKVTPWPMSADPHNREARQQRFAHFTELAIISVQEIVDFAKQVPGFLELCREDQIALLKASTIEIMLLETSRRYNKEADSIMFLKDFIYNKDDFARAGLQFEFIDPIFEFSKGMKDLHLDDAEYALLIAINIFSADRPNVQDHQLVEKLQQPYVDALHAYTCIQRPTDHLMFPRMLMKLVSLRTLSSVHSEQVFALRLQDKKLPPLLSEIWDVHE
Method in brief: as §1

LXRα = details: human and mouse LXRs; ref Reschly et al. 2008; cited from earlier work
L. erinacea LXRα = molecular target: T3, L. erinacea LXRα (Leucoraja erinacea, UniProt A0A1S6EKM1); assay: GAL4-LBD chimeric receptor luciferase transactivation assay in COS-1 cells; type: cell-based; details: all tested concentrations, P < 0.001
T3 sequence (A0A1S6EKM1 181-451): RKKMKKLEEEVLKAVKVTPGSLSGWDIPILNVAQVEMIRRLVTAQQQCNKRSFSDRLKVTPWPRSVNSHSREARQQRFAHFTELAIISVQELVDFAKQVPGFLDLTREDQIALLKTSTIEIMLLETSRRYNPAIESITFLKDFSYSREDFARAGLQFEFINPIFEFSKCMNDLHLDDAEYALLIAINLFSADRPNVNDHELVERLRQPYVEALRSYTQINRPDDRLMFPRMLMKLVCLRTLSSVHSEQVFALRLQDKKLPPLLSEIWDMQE
Method in brief: as §1

L. erinacea LXRβ = molecular target: T4, L. erinacea LXRβ (Leucoraja erinacea, UniProt A0A1S6EKM5); assay: as above; type: cell-based; details: all tested concentrations, P < 0.001
T4 sequence (A0A1S6EKM5 2-271): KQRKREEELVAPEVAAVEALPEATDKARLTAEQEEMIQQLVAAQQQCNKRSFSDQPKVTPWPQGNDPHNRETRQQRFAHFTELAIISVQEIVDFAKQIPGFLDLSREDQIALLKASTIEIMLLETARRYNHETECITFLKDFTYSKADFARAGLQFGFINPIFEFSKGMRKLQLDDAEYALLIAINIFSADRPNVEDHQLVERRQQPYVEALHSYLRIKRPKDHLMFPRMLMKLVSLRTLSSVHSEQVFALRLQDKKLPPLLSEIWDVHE
Method in brief: as §1

Row | SMILES | activation of tunicate LXR (in words) (tunicate LXR) | activation of LXRβ (in words) (LXRβ) | transcriptional activation of lamprey LXR (in words) (L. japonicum LXR) | activation of LXRα (in words) (LXRα) | also measured
1 | C[C@@]12CCC[C@H]1[C@@H]1CC[C@H]3C[C@@H](O)CC[C@]3(C)[C@H]1CC2 [androstanol] | induced |  |  |  | 
2 | CC(C)[C@@H](O)CC[C@@H](C)[C@H]1CC[C@H]2[C@@H]3CC=C4C[C@@H](O)CC[C@]4(C)[C@H]3CC[C@]12C [24-HC, 24(S)-hydroxycholesterol] |  | robustly activated | strongly induced | robustly activated | transcriptional activation of amphioxus LXR (in words) (B. lanceolatum LXR): residually, but significantly, activated
3 | C[C@H](CC[C@@H]1OC1(C)C)[C@H]1CC[C@H]2[C@@H]3CC=C4C[C@@H](O)CC[C@]4(C)[C@H]3CC[C@]12C [24,25-EC, 24(S),25-epoxycholesterol] |  | robustly activated | strongly induced | robustly activated | 
4 | O=Cc1c2[nH]c3ccccc3c2cc2[nH]c3ccccc3c12 [6-Formylindolo(3,2-b)carbazole] | strongly activated |  |  |  | 
5 | C[C@H](CCCC(C)(C)O)[C@H]1CC[C@H]2[C@@H]3CC=C4C[C@@H](O)CC[C@]4(C)[C@H]3CC[C@]12C [25-HC, 25-hydroxycholesterol] |  | lower transcriptional responses | prominent and statistically significant (P < 0.001), yet only at higher concentrations | lower transcriptional responses | 
6 | O=S(=O)(c1ccccc1)N(CC(F)(F)F)c1ccc(C(O)(C(F)(F)F)C(F)(F)F)cc1 [T0901317] |  |  | significant activations |  | agonistic response, little skate LXRα (in words) (L. erinacea LXRα): significant activations; agonistic response, little skate LXRβ (in words) (L. erinacea LXRβ): significant activations
7 | C[C@]12CC[C@@H](O)C[C@@H]1CC[C@@H]1[C@@H]2CC[C@]2(C)C=CC[C@@H]12 [androstenol] | induced |  |  |  | 
